Converted amounts (≈) assume the structure as drawn. The source made the active and inactive calls. No cut-off for these calls is given here. Bridge positions count the residues as written; N and C are the ends. Square brackets hold non-standard residues; d marks the D form. Peptide text beside a SMILES is read from it. * marks the point of attachment. Tetradecenoyl(2E,13-Me) = CC(C)CCCCCCCCC/C=C/C(=O)*; d(aThr) = C[C@@H](O)[C@@H](N)C(=O)O; dPip = O=C(O)[C@H]1CCCCN1; Dap = NC[C@H](N)C(=O)O
Tests used:
[1] = test system: Staphylococcus simulans; experiment: Antibacterial activity against Staphylococcus simulans 22 assessed as inhibition of bacterial growth incubated for 16 hrs in presence of UDP-MurNAc-pp by broth microdilution assay; type: functional, organism-based
Method in brief: (§1)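 The antibiotic was pre-incubated with the cell wall precursor (e.g. UDP-GlcNAc, C55-PP, C55-P) before being given to the bacteria, with vancomycin as positive control.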

[2] = test system: Staphylococcus simulans; experiment: Antibacterial activity against Staphylococcus simulans 22 assessed as inhibition of bacterial growth incubated for 16 hrs in presence of lipid II by broth microdilution assay; type: functional, organism-based; method in brief: as §1
[3] = test system: Staphylococcus simulans; experiment: Antibacterial activity against Staphylococcus simulans 22 assessed as inhibition of bacterial growth incubated for 16 hrs in presence of lipid I by broth microdilution assay; type: functional, organism-based; method in brief: as §1
[4] = test system: Staphylococcus simulans; experiment: Antibacterial activity against Staphylococcus simulans 22 assessed as inhibition of bacterial growth incubated for 16 hrs in presence of UDP-GlcNAc by broth microdilution assay; type: functional, organism-based; method in brief: as §1
[5] = test system: Staphylococcus simulans; experiment: Antibacterial activity against Staphylococcus simulans 22 assessed as inhibition of bacterial growth incubated for 16 hrs in presence of C15-PP by broth microdilution assay; type: functional, organism-based; method in brief: as §1
[6] = test system: Staphylococcus simulans; experiment: Antibacterial activity against Staphylococcus simulans 22 assessed as inhibition of bacterial growth incubated for 16 hrs in presence of C55-PP by broth microdilution assay; type: functional, organism-based; method in brief: as §1
[7] = test system: Staphylococcus simulans; experiment: Antibacterial activity against Staphylococcus simulans 22 assessed as inhibition of bacterial growth incubated for 16 hrs in presence of C55-P by broth microdilution assay; type: functional, organism-based; method in brief: as §1
[8] = test system: Staphylococcus simulans; experiment: Antibacterial activity against Staphylococcus simulans 22 assessed as inhibition of bacterial growth incubated for 16 hrs in presence of C15-P by broth microdilution assay; type: functional, organism-based; method in brief: as §1
[9] = Binding affinity to undecaprenyl phosphate (C55-P) at 0.5 to 2 equiv in Ca2+-containing buffer incubated for 2 hrs by TLC-based binding assay; details: dose 0.5-2 equiv
[10] = Binding affinity to undecaprenyl phosphate (C55-P) assessed as reduction in lipid II synthesis at 0.5 to 2 equiv in presence of UDP-GlcNAc, UDPMurNAc-pentapeptide and Micrococcus flavus membrane vesicles and measured after 2 hrs by TLC analysis; details: dose 0.5-2 equiv
Method in brief: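 C55-P was pre-treated with the antibiotic over a range of concentrations. UDP-GlcNAc, UDP-MurNAc-pentapeptide and M. flavus membrane vesicles containing MraY and MurG were then added, and lipid II formation was monitored.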

[11] = test system: Staphylococcus aureus; experiment: Induction of UDP-MurNAc-pentapeptide accumulation in Staphylococcus aureus ATCC 29213 at 10 times MIC incubated for 60 mins by HPLC analysis; type: functional
[12] = Binding affinity to lipid II at 0.5 to 2 equiv in Ca2+-containing buffer incubated for 2 hrs by TLC-based binding assay; details: dose 0.5-2 equiv
[13] = Binding affinity to calcium at 60 uM in pH 7.4 buffer by CD spectroscopy
[14] = test system: Staphylococcus simulans; experiment: Antibacterial activity against Staphylococcus simulans 22 assessed as inhibition of bacterial growth incubated for 16 hrs in presence of 10 mM Ca2+ by broth microdilution assay; type: functional
Method in brief: (§2)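 MICs were read in µg/mL against indicator strains S. aureus 29213 and S. simulans 22. The growth medium was supplemented with Ca2+ at 5.0 or 10 mM.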

[15] = test system: Staphylococcus aureus; experiment: Antibacterial activity against Staphylococcus aureus ATCC 29213 assessed as inhibition of bacterial growth incubated for 16 hrs in presence of 10 mM Ca2+ by broth microdilution assay; type: functional
Method in brief: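 MIC, read in µg/mL, was determined in growth medium supplemented with Ca2+ at a final 10 mM. The same strain was also tested at 5 mM Ca2+ to check how calcium level affects the MIC.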

[16] = test system: Staphylococcus simulans; experiment: Antibacterial activity against Staphylococcus simulans 22 assessed as inhibition of bacterial growth incubated for 16 hrs in presence of 5 mM Ca2+ by broth microdilution assay; type: functional; method in brief: as §2
[17] = test system: Staphylococcus aureus; experiment: Antibacterial activity against Staphylococcus aureus ATCC 29213 assessed as inhibition of bacterial growth incubated for 16 hrs by broth microdilution assay; type: functional; method in brief: as §2
[18] = Binding affinity to undecaprenyl phosphate (C55-P) in large unilamellar vesicles comprising 1,2-dioleoyl-sn-glycero-3-phosphocholine containing 1.5 mol % C55-P by ITC analysis
Method in brief: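 Isothermal titration calorimetry: DOPC vesicles containing 1.5 mol% C55-P were titrated into the antibiotic solution in HEPES buffer with CaCl2. Heat was plotted against molar ratio.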

SMILES | Activity [1] | Activity [2] | Activity [3] | Activity [4] | Activity [5] | Activity [6] | Activity [7] | Activity [8] | Activity [9] | Activity [10] | Activity [11] | Activity [12] | Activity [13] | MIC [14] | MIC [15] [mg/L] | MIC [16] [mg/L] | MIC [17] [mg/L] | Kd [18] [nM]
CN[C@H](CC(C)C)C(=O)N[C@H]1C(=O)N[C@@H](CC(N)=O)C(=O)N[C@H]2C(=O)N[C@H]3C(=O)N[C@H](C(=O)N[C@H](C(=O)O)c4cc(O)cc(O)c4-c4cc3ccc4O)[C@H](O)c3ccc(c(Cl)c3)Oc3cc2cc(c3O[C@@H]2O[C@H](CO)[C@@H](O)[C@H](O)[C@H]2O[C@H]2C[C@](C)(N)[C@H](O)[C@H](C)O2)Oc2ccc(cc2Cl)[C@H]1O | inactive | inactive | inactive |  |  |  |  |  |  |  |  |  |  |  |  |  |  | 
CCCCCCCCCC(=O)N[C@@H](Cc1c[nH]c2ccccc12)C(=O)N[C@H](CC(N)=O)C(=O)N[C@@H](CC(=O)O)C(=O)N[C@H]1CNC(=O)[C@@H](CC(=O)c2ccccc2N)NC(=O)[C@H](CCC(=O)O)NC(=O)[C@@H](CO)NC(=O)CNC(=O)[C@H](CC(=O)O)NC(=O)[C@@H](C)NC(=O)[C@H](CC(=O)O)NC(=O)[C@H](CCCN)NC(=O)CNC1=O | Active | Active | Active | Active | Active | Active | Active | Active |  |  |  |  |  |  |  |  |  | 
CCCCCCCCCC(=O)N[C@@H](Cc1c[nH]c2ccccc12)C(=O)N[C@@H](CC(N)=O)C(=O)N[C@@H](CC(=O)O)C(=O)N[C@@H]1C(=O)NCC(=O)N[C@@H](CCCN)C(=O)N[C@H](CC(=O)O)C(=O)N[C@H](C)C(=O)N[C@@H](CC(=O)O)C(=O)NCC(=O)N[C@H](CO)C(=O)N[C@@H]([C@@H](C)CC(=O)O)C(=O)N[C@@H](CC(=O)c2ccccc2N)C(=O)O[C@@H]1C | Active | Active | Active | Active | Active | Active | Active | Active | inactive | inactive | inactive | inactive |  |  |  |  |  | 
CCCCCCCCCC(=O)N[C@@H](Cc1c[nH]c2ccccc12)C(=O)N[C@H](CC(N)=O)C(=O)N[C@@H](CC(=O)O)C(=O)N[C@H]1CNC(=O)[C@H]2CCCN2C(=O)[C@H]([C@@H](C)CC)NC(=O)[C@@H]([C@@H](C)O)NC(=O)CNC(=O)[C@H](CC(=O)O)NC(=O)[C@@H](C)NC(=O)[C@H](CC(=O)O)NC(=O)CNC(=O)[C@H]2CCCCN2C1=O | Active | Active | Active | Active | Active | Active | Active | Active |  |  |  |  | Active | inactive |  |  |  | 
CCCCCCCCCC(=O)N[C@@H](Cc1c[nH]c2ccccc12)C(=O)N[C@H](CC(N)=O)C(=O)N[C@@H](CC(=O)O)C(=O)N[C@@H]1C(=O)NCC(=O)N[C@@H](CCCN)C(=O)N[C@@H](CC(=O)O)C(=O)N[C@H](C)C(=O)N[C@@H](CC(=O)O)C(=O)NCC(=O)N[C@H](CO)C(=O)N[C@@H]([C@@H](C)CC(=O)O)C(=O)N[C@@H](CC(=O)c2ccccc2N)C(=O)O[C@@H]1C |  |  |  |  |  |  |  |  |  |  |  |  |  | ≤ 0.031 mg/L | 0.125 | 0.031 | 0.25 (≈ 0.154 µM) | 
CCCCCCCCCC(=O)N[C@@H](Cc1c[nH]c2ccccc12)C(=O)N[C@H](CC(N)=O)C(=O)N[C@@H](CC(=O)O)C(=O)N[C@H]1CNC(=O)[C@@H](Cc2c[nH]c3ccccc23)NC(=O)[C@H](CCC(=O)O)NC(=O)[C@@H](CO)NC(=O)CNC(=O)[C@H](CC(=O)O)NC(=O)[C@@H](C)NC(=O)[C@H](CC(=O)O)NC(=O)[C@H](CCCN)NC(=O)CNC1=O | Active | Active | Active | Active | Active | Active | Active | Active |  |  |  |  |  |  |  |  |  | 
CCCCCCCCCC(=O)N[C@@H](Cc1c[nH]c2ccccc12)C(=O)N[C@H](CC(N)=O)C(=O)N[C@@H](CC(=O)O)C(=O)N[C@H]1CNC(=O)[C@@H](CC(=O)c2ccccc2N)NC(=O)[C@H](CCC(=O)O)NC(=O)[C@@H](CO)NC(=O)CNC(=O)[C@H](CC(=O)O)NC(=O)[C@@H](C)NC(=O)[C@H](CC(=O)O)NC(=O)[C@H](CCCN)NC(=O)[C@H]2CCCCN2C1=O | Active | Active | Active | Active | Active | Active | Active | Active |  |  |  |  |  |  |  |  |  | 
CC[C@H](C)[C@@H]1NC(=O)[C@@H]([C@@H](C)O)NC(=O)CNC(=O)[C@H](CC(=O)O)NC(=O)CNC(=O)[C@H](CC(=O)O)NC(=O)CNC(=O)[C@H]2CCCCN2C(=O)[C@@H](NC(=O)[C@H](CC(=O)O)NC(=O)/C=C/CCCCCCCCCC(C)C)CNC(=O)[C@@H]2CCCN2C1=O ({Tetradecenoyl(2E,13-Me)}-D[Dap][dPip]GDGDG[d(aThr)]IP; lactam 2-C) |  |  |  |  | Active | inactive | inactive | inactive | Active | Dose-dependent effect | Active | inactive |  | ≤ 1 mg/L | 2 | 4 | 4 (≈ 3.21 µM) | 7.3
CCCCCCCCCC(=O)N[C@@H](Cc1c[nH]c2ccccc12)C(=O)N[C@H](CC(N)=O)C(=O)N[C@@H](CC(=O)O)C(=O)N[C@H]1CNC(=O)[C@H]2CCCN2C(=O)[C@H]([C@@H](C)CC)NC(=O)[C@@H]([C@@H](C)O)NC(=O)CNC(=O)[C@H](CC(=O)O)NC(=O)[C@@H](C)NC(=O)[C@H](CC(=O)O)NC(=O)CNC(=O)CNC1=O | Active | Active | Active | Active | Active | Active | Active | Active |  |  |  |  |  |  |  |  |  | 
CCCCCCCCCC(=O)N[C@@H](Cc1c[nH]c2ccccc12)C(=O)N[C@H](CC(N)=O)C(=O)N[C@@H](CC(=O)O)C(=O)N[C@H]1CNC(=O)[C@H]2CCCN2C(=O)[C@H](CCC(=O)O)NC(=O)[C@@H](CO)NC(=O)CNC(=O)[C@H](CC(=O)O)NC(=O)[C@@H](C)NC(=O)[C@H](CC(=O)O)NC(=O)[C@H](CCCN)NC(=O)[C@H]2CCCCN2C1=O | Active | Active | Active | Active | Active | Active | Active | Active |  |  |  |  | Active | inactive |  |  |  | 
CCCCCCCCCC(=O)N[C@@H](Cc1c[nH]c2ccccc12)C(=O)N[C@H](CC(N)=O)C(=O)N[C@@H](CC(=O)O)C(=O)N[C@H]1CNC(=O)[C@@H](Cc2c[nH]c3ccccc23)NC(=O)[C@H](CCC(=O)O)NC(=O)[C@@H](CO)NC(=O)CNC(=O)[C@H](CC(=O)O)NC(=O)[C@@H](C)NC(=O)[C@H](CC(=O)O)NC(=O)[C@H](CCCN)NC(=O)[C@H]2CCCCN2C1=O | Active | Active | Active | Active | Active | Active | Active | Active |  |  |  |  |  |  |  |  |  | 

Source: ChEMBL document CHEMBL4680073, “Total Synthesis of Laspartomycin C and Characterization of Its Antibacterial Mechanism of Action” (J Med Chem, 2016)
